Data reported in ChEMBL document CHEMBL1143574, “N-[18F] fluoroethylpiperidin-4ylmethyl acetate, a novel lipophilic acetylcholine analogue for PET measurement of brain acetylcholinesterase activity” (J Med Chem, 2005).

How the values were obtained:
[1] = target: T1, Acetylcholinesterase (Rattus norvegicus) (UniProt P37136); test: Specificity for rat brain acetylcholinesterase as rate of hydrolysis using BW284c51
T1 sequence (whole entry): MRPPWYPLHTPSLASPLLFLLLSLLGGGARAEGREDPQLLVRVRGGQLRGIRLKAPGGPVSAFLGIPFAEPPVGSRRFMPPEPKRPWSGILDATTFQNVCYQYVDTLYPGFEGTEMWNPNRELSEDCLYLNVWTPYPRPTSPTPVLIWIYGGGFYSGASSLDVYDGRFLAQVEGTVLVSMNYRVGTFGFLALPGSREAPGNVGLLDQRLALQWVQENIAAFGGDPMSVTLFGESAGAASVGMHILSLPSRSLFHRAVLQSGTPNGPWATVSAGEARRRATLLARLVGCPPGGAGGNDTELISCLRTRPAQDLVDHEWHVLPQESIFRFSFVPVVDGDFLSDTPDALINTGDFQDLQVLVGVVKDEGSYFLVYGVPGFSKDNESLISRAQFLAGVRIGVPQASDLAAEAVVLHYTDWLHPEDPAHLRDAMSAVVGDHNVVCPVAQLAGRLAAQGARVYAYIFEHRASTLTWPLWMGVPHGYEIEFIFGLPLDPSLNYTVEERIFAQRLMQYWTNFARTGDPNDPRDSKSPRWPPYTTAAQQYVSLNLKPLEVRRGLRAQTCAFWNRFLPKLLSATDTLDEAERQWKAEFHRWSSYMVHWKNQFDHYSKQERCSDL
How it was run: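 Rat cerebral cortex homogenate (Wistar, male, 8 wk, n=3) in 0.1 M phosphate buffer pH 7.4, run with labeled ester (15 kBq) with or without BW284c51 (30 nM). Hydrolysis rate measured by TLC and phosphor imaging of remaining ester. Specificity = […].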

[2] = (§1) Partition coefficient (logP) measured in a mixture of 1-octanol/phosphate buffer (0.1 M, pH 7.4); type: physicochemical
How it was run: (§2)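 Labeled ester or metabolite added to 1:1 1-octanol/0.1 M phosphate buffer pH 7.4, shaken vigorously, equilibrated 1 h at room temperature. Phase radioactivity counted by gamma or liquid scintillation counter, purity checked by TLC. Value = organic/aqueous concentration ratio.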

[3] = First-order hydrolysis rate constant in rat cerebral cortical homogenate at a unit tissue concentration (g/mL) without inhibitor; type: ADME, tissue-based
How it was run: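 Rat (Wistar, male, 8 wk, 210-230 g, n=3) cerebral cortex homogenized in ice-cold 0.1 M phosphate buffer pH 7.4 and diluted. Labeled ester (15 kBq) added to start reaction. Unchanged ester and metabolite separated by TLC and quantified by phosphor imaging. Rate = −ln(A2/A1)/(T2−T1)/C. Statistics by Games-Howell test.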

[4] = as §1; type: physicochemical; how it was run: as §2; remark: listed apart in the source
[5] = tested as the 11C-labelled form
[6] = tested as the 18F-labelled form

SMILES	Specificity [1, 5]	Specificity [1, 6]	logD [2]	Total rate [3]	logD [4]
CC(=O)OC1CCN(C)CC1	97%				
CC(=O)OCC1CCN(CCF)CC1		86%			
CCC(=O)OC1CCN([11CH3])CC1			-2.2	0.41 min⁻¹	-0.22
CC(=O)OC1CCN(CCF)CC1		65%			
CC(=O)OC1CCN(CC[18F])CC1			-1.9	0.1 min⁻¹	-0.11
CC(=O)OC1CCN([11CH3])CC1			-2.2	1.73 min⁻¹	-0.3
CCC(=O)OC1CCN(C)CC1	82%				
CC(=O)OCC1CCN(CC[18F])CC1			-1.3	1.67 min⁻¹	0.04
